Source: PubChem
PAFAH1B3 FP inh = PAFAH1B3 enzyme inhibitors, primary screen, biochemical, fluorescence polarization, human | recombinant PAFAH1B3, FP-rhodamine probe | actives 0.28% (n = 340,000) | inhibition, % at 3.39 µM;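 active = inhibition above the screen-wide average of all tested compounds plus 3 SD, cut at about 25% in these data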;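 note: 0% = enzyme with DMSO only and 100% = wells lacking PAFAH1B3 protein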
Apaf1 inhib = inhibitors of human Apaf-1 apoptosome, primary screen, biochemical, DEVD-Rh110 fluorescence, uHTS. Apoptotic protease-activating factor 1 (Homo sapiens), O14727. reconstituted apoptosome caspase-3 activity. inhibition, % at 20 µM. actives 0.71% (n = 330,000). AID 489030, 2010; active = inhibition of at least 40% at 20 µM;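 note: plate controls were DMSO wells for no effect and DEVD-CHO caspase inhibitor wells for full effect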
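System – cell-free apoptosome with Apaf-1, procaspase-3 and caspase-9 · Buffer or medium – pH 7.5 Hepes buffer with CHAPS, BSA, DTT · Also added – cytochrome c with DEVD-Rh110 · Times – 30 min compound preincubation, 50 min activation, room temperature · Technique – Rh110 fluorescence intensity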
pPAFAH inh = pPAFAH enzyme inhibitors, primary screen, biochemical, fluorescence polarization, human; recombinant pPAFAH, FP-rhodamine probe fluorescence polarization; Platelet-activating factor acetylhydrolase (Homo sapiens), Q13093; AID 463082, 2010; inhibition, % at 3.39 µM; actives 1.5% (n = 330,000);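 active = inhibition above the mean inhibition across the screen plus 3 SD, cut at about 25% in these data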;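 note: inhibitors block binding of the rhodamine activity-based probe so polarization drops; 0% = enzyme with DMSO and 100% = wells lacking pPAFAH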
Target sequence (Q13093 whole entry, looked up): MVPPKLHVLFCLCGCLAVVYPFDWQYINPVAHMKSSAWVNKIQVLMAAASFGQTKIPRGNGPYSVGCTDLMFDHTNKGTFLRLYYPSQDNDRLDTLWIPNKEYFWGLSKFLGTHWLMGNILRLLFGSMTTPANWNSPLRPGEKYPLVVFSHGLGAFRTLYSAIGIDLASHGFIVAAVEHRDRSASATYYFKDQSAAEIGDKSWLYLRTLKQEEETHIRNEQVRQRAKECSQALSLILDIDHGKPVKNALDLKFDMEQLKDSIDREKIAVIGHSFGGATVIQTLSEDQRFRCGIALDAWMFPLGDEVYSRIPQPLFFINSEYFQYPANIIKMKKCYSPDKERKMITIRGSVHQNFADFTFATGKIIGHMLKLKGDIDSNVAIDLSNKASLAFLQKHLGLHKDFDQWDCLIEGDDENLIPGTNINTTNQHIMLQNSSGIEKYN
PREPL inh = PREPL enzyme inhibitors, primary screen, biochemical, fluorescence polarization; Prolyl endopeptidase-like (Homo sapiens), Q4J6C6; recombinant PREPL, fluorescence polarization activity-based probe; inhibition, % at 5.96 µM; actives 0.68% (n = 320,000); AID 2751, 2010; in the data active = inhibition above about 43%;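 note: 0% = enzyme with DMSO and 100% = wells lacking enzyme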
PAFAH1B2 FP inh = PAFAH1B2 enzyme inhibitors, primary screen, biochemical, fluorescence polarization, human | AID 492953, 2010 | actives 1.2% (n = 340,000) | recombinant PAFAH1B2, FP-rhodamine activity probe | Platelet-activating factor acetylhydrolase IB subunit alpha2 (Homo sapiens), P68402 | inhibition, % at 3.39 µM;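 active = inhibition above the mean of all tested compounds plus 3 SD, cut at about 24% in these data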;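 note: 0% = enzyme with DMSO and 100% = wells lacking PAFAH1B2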
PAFAH2 FP inh = PAFAH2 enzyme inhibitors, primary screen, biochemical, fluorescence polarization, human. recombinant PAFAH2, FP-rhodamine activity probe. inhibition, % at 3.39 µM. actives 0.99% (n = 340,000). Platelet-activating factor acetylhydrolase 2, cytoplasmic (Homo sapiens), Q99487;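 active = inhibition above the mean over all tested compounds plus 3 SD, cut at about 30% in these data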;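 note: inhibitors block probe labeling of enzyme so polarization drops; 0% = enzyme with DMSO and 100% = wells lacking PAFAH2 protein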
PAFAH2 confirm = PAFAH2 enzyme inhibitors, confirmation, biochemical, fluorescence polarization, human; inhibition, % at 3.39 µM; recombinant PAFAH2, FP-rhodamine activity probe; actives 65% (n = 2,300); shares compounds with PAFAH2 FP inh;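 active = mean inhibition over three repeats above a set limit taken from the earlier primary screen, cut at about 30% in these data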;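 note: inhibitor blocks binding of rhodamine activity probe so polarization falls; 0% = enzyme with DMSO and 100% = wells lacking PAFAH2 protein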
* = called active by the depositor; nt = no result shown. A selection: hits, their analogues and other compounds. The true share with any hit is near 3.5%.

SMILES	PAFAH1B3 FP inh	Apaf1 inhib	pPAFAH inh	PREPL inh	PAFAH1B2 FP inh	PAFAH2 FP inh	PAFAH2 confirm
CCOc1ccc(S(=O)(=O)/N=C(/Nc2ccc(C(C)=O)cc2)c2ccccc2)cc1	9	11	8	-2	-1	57*	41*
O=[N+]([O-])c1cccnc1Oc1ccccc1F	-5	-25	0	22	1	-1	nt
O=C(O)c1cc(N/N=C/c2c(O)ccc3ccccc23)ccc1Cl	20	14	11	25	18	29	nt
CCn1c(C)nc2cc(C(=O)N/N=C/c3ccccc3)ccc21	0	-2	3	1	3	5	nt
CNC(=S)N1N=C(c2ccc(Br)cc2)CC1c1ccc(Br)cc1 (centres undefined)	-2	8	-5	-7	1	-1	nt
Cc1cccc(C)c1N1CCN(C(=O)N2CCOCC2)CC1	2	-6	2	-1	1	44*	44*
O=C(NCCc1ccc(C(F)(F)F)cc1)C1CCC(=O)N(CCCN2CCCC2=O)C1 (centres undefined)	-3	-8	5	1	5	-1	nt
CC1CCCC(NC(=O)COC(=O)/C=C/c2ccc3c(c2)OCO3)C1C (centres undefined)	1	-3	4	2	4	82*	75*
O=C(COC(=O)/C=C/c1ccc2c(c1)OCO2)NC1CC1	-5	2	5	1	5	56*	41*
CCOc1ncccc1C(=O)OCC(=O)Nc1cc(S(=O)(=O)N2CCOCC2)ccc1C	0	5	8	-4	-3	42*	39*
N/C(=N\OC(=O)c1ccc2c(c1)OCO2)c1ccc(Cl)cc1	9	-4	3	17	-4	33*	30*
COCCN(Cc1cc2ccc(C)cc2[nH]c1=O)S(=O)(=O)c1ccccc1	6	1	-1	-7	5	-4	nt
CC(C)n1nccc1NC(=O)COC(=O)c1ccc(NC(N)=O)cc1	6	1	3	18	5	65*	46*
O=c1c2c(nc3nc(Cc4ccccc4)[nH]n13)CCC2	7	-9	7	-2	-3	67*	59*
CC(=O)c1ccc(NC(=O)COC(=O)c2c[nH]c3ccccc23)cc1	21	-2	-4	-2	-10	45*	29
CC(=O)Nc1ccc(NC(=O)c2ccc(NS(=O)(=O)c3cc(C(C)(C)C)ccc3C)cc2)cc1	-15	-12	-6	-5	-13	-29	nt
CCN(CC)c1ccc(C(=O)OCC(=O)Nc2ncccn2)cc1	9	-5	24	-1	6	77*	70*
CCN(CC)c1ccc(C(=O)OCC(=O)Nc2sccc2C#N)cc1	-6	12	9	6	-3	47*	54*
COc1ccc(S(=O)(=O)N2CCOC2CNC(=O)C(=O)NCc2ccc(F)cc2)cc1OC (centres undefined)	5	1	6	6	-2	-5	nt
COc1ccc(C)cc1NC(=O)CN1CCN(S(=O)(=O)c2ccc(C(C)C)cc2)CC1	3	17	2	11	0	0	nt
O=C(NCC1CCN(c2ccc(S(=O)(=O)N3CCOCC3)cc2)CC1)Nc1ccccc1F	5	8	5	9	6	-6	nt
COc1ccc(CC(NC(C)=O)C(=O)N2CCN(C(=O)Nc3cccc(F)c3)CC2)cc1OC (centres undefined)	-4	-11	1	5	2	7	nt
C=CCn1c(C)cc(C(=O)COC(=O)/C=C/c2ccc(OC)cc2)c1C	5	17	8	7	4	62*	57*
CCN(C(=O)CN1C(=O)NC(c2ccccc2)(c2ccc(C)c(C)c2)C1=O)C1CCS(=O)(=O)C1 (centres undefined)	3	-2	1	-6	1	5	nt
CCN(CC)S(=O)(=O)c1ccc(/C=C/C(=O)OCC(=O)Nc2cccc3ccccc23)cc1	-7	5	21	-1	-1	53*	62*
SMILES	PAFAH1B3 FP inh	Apaf1 inhib	pPAFAH inh	PREPL inh	PAFAH1B2 FP inh	PAFAH2 FP inh	PAFAH2 confirm
CC(=O)c1ccc(S(=O)(=O)Nc2ccccc2C(=O)NC2CC2)cc1	5	-6	1	3	-4	4	nt
CCc1ccc(NC(=S)N2CCCCCCC2)cc1	7	2	2	-1	3	-5	nt
CNS(=O)(=O)c1cccc(C(=O)OCC(=O)Nc2cc(F)ccc2F)c1	4	5	7	-8	7	45*	32*
Cc1cc(C)c(N2C(=O)C3C4CC(=O)C(c5ccccc54)C3C2=O)c(C)c1 (centres undefined)	0	-13	-1	-4	10	1	nt
O=c1c2c(n3cnnc3n1-c1ccccc1)-c1ccccc1CC21CCCCC1	8	10	-5	5	15	8	nt
CCOc1cc(/C=N/N=C2/NC(=O)C(CC(=O)O)S2)ccc1OS(=O)(=O)c1ccc(C)cc1 (centres undefined)	9	18	nt	nt	10	1	nt
CCOc1ccccc1C(=O)OCC(=O)Nc1cccc(S(=O)(=O)N2CCCC2)c1	10	4	4	5	9	73*	52*
Cc1ccc(Cn2c(/C=C/c3ccco3)nc3ccccc32)cc1	7	19	23	6	3	4	nt
Cc1cc(C)cc(NC(=O)COC(=O)c2cccc(S(=O)(=O)N3CCCCC3)c2)c1	6	3	9	5	-4	65*	52*
Cc1ccc(C(=O)O/N=C2\CCCc3ccccc32)cc1	5	20	11	9	5	42*	40*
Cc1ccc(NC(=O)COC(=O)c2c[nH]c3ccccc23)cc1C	4	-6	19	-1	4	71*	71*
CCOc1ncccc1C(=O)OCC(=O)NCc1cccs1	6	-3	15	11	3	40*	27
O=C(COC(=O)/C=C/c1ccc(OC(F)F)cc1)NC1CCCC1	7	-3	20	8	0	70*	74*
Cc1[nH]c(C)c(S(=O)(=O)NCCc2ccccc2)c1C(=O)N1CCCCC1	9	-3	4	3	5	6	nt
CC(=O)c1ccc(N2CCN(C(=O)C3CCCN(c4ncnc5c4nc4n5CCCCC4)C3)CC2)cc1 (centres undefined)	3	9	2	5	0	4	nt
O=C(COC(=O)c1ccc(S(=O)(=O)NCc2ccco2)cc1)Nc1ccccc1OC(F)F	6	6	17	2	4	16	nt
C#CCOCCOCCOCCNc1nc(N2CCN(C(=O)CCCCCCCCCCNC(=O)Cn3cc(C[C@@H](C)O)nn3)CC2)nc(N2CCN(C(=O)CCCCCCCCCCNC(=O)[C@@H]([C@H](C)O)n3cc(C)nn3)CC2)n1	6	27	16	9	-3	-2	nt
